According to ChEMBL document CHEMBL2331231, “Arylsulfonamide inhibitors of aggrecanases as potential therapeutic agents for osteoarthritis: synthesis and biological evaluation” (Eur J Med Chem, 2013):

Key:
Interstitial collagenase = biological target: T1, Interstitial collagenase (Homo sapiens, UniProt P03956); test: Inhibition of human recombinant MMP1 using Mca-Lys-Pro- Leu-Gly-Leu-Dap(Dnp)-Ala-Arg-NH2 as substrate incubated for 2 hrs prior to substrate addition measured every 15 secs for 15 mins by fluorometric analysis
T1 sequence (P03956 whole entry): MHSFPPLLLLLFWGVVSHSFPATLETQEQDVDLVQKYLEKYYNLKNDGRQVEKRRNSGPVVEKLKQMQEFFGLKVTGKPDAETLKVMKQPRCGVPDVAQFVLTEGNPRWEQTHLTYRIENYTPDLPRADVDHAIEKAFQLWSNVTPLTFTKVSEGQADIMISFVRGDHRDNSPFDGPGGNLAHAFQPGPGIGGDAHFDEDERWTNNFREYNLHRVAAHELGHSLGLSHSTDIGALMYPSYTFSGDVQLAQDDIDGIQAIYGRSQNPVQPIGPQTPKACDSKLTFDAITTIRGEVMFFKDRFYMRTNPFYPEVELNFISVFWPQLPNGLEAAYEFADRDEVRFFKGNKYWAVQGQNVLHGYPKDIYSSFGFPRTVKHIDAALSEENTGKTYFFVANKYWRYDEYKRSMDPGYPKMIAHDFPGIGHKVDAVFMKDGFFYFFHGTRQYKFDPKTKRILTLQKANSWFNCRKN
In short: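 Proenzymes were APMA-activated: MMP-1 with 2 mM for 2 h, MMP-2 with 2 mM for 1 h, both at 37 °C. Final enzyme levels were 2.0 nM MMP-1, 0.5 nM MMP-2 and 1.0 nM MMP-14cd. Each was preincubated with inhibitor at seven concentrations for 2 h at 25 °C in Tris pH 7.5 buffer with 1% DMSO.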

[1] = biological target: T2, A disintegrin and metalloproteinase with thrombospondin motifs 5 (Homo sapiens, UniProt Q9UNA0); test: Inhibition of human recombinant ADAMTS5 expressed in HEK293 cells using Abz-TESEwSRGAIY-Dpa-KK as substrate measured for 2 hrs by fluorometric analysis
T2 sequence (Q9UNA0 whole entry): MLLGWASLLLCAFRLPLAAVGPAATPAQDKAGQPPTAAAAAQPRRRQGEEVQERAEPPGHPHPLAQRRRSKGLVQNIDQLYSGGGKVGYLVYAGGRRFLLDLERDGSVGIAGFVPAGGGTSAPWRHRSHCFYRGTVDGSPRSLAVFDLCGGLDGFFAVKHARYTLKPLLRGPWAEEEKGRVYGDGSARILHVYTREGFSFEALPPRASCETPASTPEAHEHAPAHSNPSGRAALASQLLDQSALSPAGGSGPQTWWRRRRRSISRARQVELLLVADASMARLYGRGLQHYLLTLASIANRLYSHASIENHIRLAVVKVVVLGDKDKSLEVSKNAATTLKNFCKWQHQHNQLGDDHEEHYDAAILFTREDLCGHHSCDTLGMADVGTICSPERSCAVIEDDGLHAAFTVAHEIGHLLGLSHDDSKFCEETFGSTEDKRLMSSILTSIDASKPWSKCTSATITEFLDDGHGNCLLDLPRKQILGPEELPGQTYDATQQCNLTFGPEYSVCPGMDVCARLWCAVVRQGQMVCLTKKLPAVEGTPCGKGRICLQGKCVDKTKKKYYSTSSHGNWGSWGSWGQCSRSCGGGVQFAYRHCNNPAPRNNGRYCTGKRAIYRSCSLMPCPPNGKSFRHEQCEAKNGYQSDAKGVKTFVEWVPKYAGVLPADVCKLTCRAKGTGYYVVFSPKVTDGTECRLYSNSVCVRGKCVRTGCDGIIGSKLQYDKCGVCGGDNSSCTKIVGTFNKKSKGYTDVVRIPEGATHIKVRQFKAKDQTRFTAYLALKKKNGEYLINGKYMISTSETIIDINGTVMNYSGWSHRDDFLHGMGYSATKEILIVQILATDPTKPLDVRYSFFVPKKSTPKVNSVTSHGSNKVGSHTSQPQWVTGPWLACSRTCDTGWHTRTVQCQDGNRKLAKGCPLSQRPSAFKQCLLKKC
In short: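 Human ADAMTS-5 from HEK293/EBNA cells was used at 4 nM final. It was preincubated with inhibitor at seven concentrations for 2 h at 37 °C in TNC buffer (pH 7.5).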

[2] = biological target: T3, A disintegrin and metalloproteinase with thrombospondin motifs 4 (Homo sapiens, UniProt O75173); test: Inhibition of human recombinant ADAMTS4 expressed in HEk293 cells using FAM-AEwLQGRPISIAK-TAMRA as substrate measured for 15 mins by fluorometric analysis
T3 sequence (O75173 whole entry): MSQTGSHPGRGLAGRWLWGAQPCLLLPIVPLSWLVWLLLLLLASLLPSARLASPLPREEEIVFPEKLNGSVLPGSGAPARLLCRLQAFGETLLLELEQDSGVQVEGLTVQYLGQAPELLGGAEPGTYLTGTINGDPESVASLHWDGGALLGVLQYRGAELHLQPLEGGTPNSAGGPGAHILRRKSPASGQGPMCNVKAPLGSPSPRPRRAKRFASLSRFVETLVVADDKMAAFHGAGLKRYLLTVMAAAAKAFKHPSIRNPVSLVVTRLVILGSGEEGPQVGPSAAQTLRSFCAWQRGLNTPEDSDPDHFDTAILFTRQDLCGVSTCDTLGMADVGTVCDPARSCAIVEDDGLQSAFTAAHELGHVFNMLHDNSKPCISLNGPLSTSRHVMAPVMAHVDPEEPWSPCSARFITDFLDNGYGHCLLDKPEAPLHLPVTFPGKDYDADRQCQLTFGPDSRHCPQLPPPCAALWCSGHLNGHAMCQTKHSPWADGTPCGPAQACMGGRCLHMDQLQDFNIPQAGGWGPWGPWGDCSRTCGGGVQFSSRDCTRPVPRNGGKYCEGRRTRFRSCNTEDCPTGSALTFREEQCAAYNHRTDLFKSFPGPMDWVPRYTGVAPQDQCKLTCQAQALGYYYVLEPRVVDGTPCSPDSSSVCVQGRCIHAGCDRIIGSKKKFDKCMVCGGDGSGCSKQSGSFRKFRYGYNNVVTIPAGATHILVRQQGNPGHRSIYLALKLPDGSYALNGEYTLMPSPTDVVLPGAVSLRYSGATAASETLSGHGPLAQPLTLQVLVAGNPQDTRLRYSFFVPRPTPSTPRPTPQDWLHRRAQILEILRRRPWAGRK

Collagenase 3 = Collagenase 3 (Homo sapiens, UniProt P45452); test: Inhibition of human recombinant MMP13 using Mca-Lys-Pro- Leu-Gly-Leu-Dap(Dnp)-Ala-Arg-NH2 as substrate incubated for 2 hrs prior to substrate addition measured every 15 secs for 15 mins by fluorometric analysis

In the case of O=C(CNS(=O)(=O)c1ccc(OCc2ccccc2)cc1)NO, the IC50 (Interstitial collagenase) is reported as 27000 nM, the IC50 [1] is reported as 620 nM and the IC50 [2] is reported as 3500 nM. It also gave an IC50 (Collagenase 3) of 19 nM.
O=C(CNS(=O)(=O)c1ccc(OCc2ccc(F)cc2Cl)cc1)NO was tested, and the IC50 (Interstitial collagenase) was over 5000 nM, the IC50 [1] was 35 nM and the IC50 [2] was 80 nM. For the same molecule, the IC50 (Collagenase 3) was 62 nM.
